PolyA inhibitor = blocks polyadenylation in yeast reporter cells; S. cerevisiae SKY197-pL101 polyadenylation reporter, beta-gal luminescence; efflux-impaired pdr1/pdr3 knockout yeast; score 100 = 6 SD above DMSO; activity score, % at 12 µM; 300,000 compounds, 0.02% hits;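 active = lowest replicate activity score at least 50, where 100 means six control SD above control mean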;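 also: yeast exposed to compound for 9 h at 30 °C; higher score means more reporter readthrough which indicates perturbed polyadenylation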
PERK inh = human PERK inhibition, primary cell-based screen; CHO PERK-DD fusion, SEAP luminescence translation reporter; inhibition, % at 5.6 µM; 220,000 compounds, 0.17% hits; AID 1416;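 active = inhibition above the mean inhibition of all tested compounds plus 3 SD, set separately per screening campaign, cut at about 2.9% in these data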;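 also: PERK kinase domain activated by AP20187 dimerizer at 100 nM; 0% = DMSO with dimerizer and 100% = rapamycin at 8.4 µM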
HSF1 inhib = HSF1 inhibition; AID 2098; activity change, negative = inhibition, % at 7.5 µM (by protocol); NIH3T3-HGL HSE-luciferase, MG132-induced, luminescence 8 h; stronger effect = lower value; 300,000 compounds, 0.77% hits;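 active = more than half of replicate wells show activity change below -50%, luminescence cut by over half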;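 also: luciferase reports HSF-1 transcriptional activity via heat shock element; 0% = median of DMSO wells and -100% = zero luminescence signal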
STAT3 activator = activators of IL-6 induced STAT3 signaling; activation (% of control), % at 5.6 µM; U3A cells, IL-6 STAT3-luciferase reporter, luminescence; 100% = signal with IL-6 EC80 alone; 190,000 compounds, 0.91% hits; AID 871;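 active = activation above the screen-wide mean of compound activation plus 3 SD, cut at about 130% in these data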;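 also: 0% = background luminescence of wells with medium and substrate only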
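Detection: reporter luminescence signal / Assay system: STAT1-lacking human U3A cells, STAT3 luciferase reporter / Incubation: compound pre-incubation 1 h before IL-6, then 6 h stimulation at 37 °C / Control set: IL-6-only high control / Read-out: % activation relative to IL-6 control / Probe or stimulus: Interleukin-6, 33 ng/mL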
Hsp70 activator = transcriptional activators of Hsp70; HeLa Hsp70 promoter luciferase reporter, luminescence; scaled: vehicle 0, proteasome-inhibitor control 100%; activation, % at 10 µM; 200,000 compounds, 0.04% hits;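 active = activation above the mean across all tested compounds plus 3 SD, cutoff set per campaign, cut at about 5.5% in these data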;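 also: 100% = MG132 at 30 µM as the positive control and 0% = DMSO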
AHR activator = activates the human aryl hydrocarbon receptor; P35869; AHR-responsive luciferase reporter cells, luminescence; activation, % at 5 µM; 320,000 compounds, 2.5% hits; in the data active = activation above about 47%;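 also: 0% = vehicle wells and 100% = reference agonist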
* = called active by the depositor. Hits are enriched below; roughly 3.6% of the tested compounds scored in any of these assays.

`CC1=C(C(N)=O)S(=O)(=O)c2ccccc21` gave PolyA inhibitor 27, PERK inh 3.1*, HSF1 inhib 0 and AHR activator 1.
`O=C(COC(=O)C1=COCCO1)Nc1ccc2c(c1)OCO2` gave PolyA inhibitor 13, PERK inh 1, HSF1 inhib -63*, STAT3 activator 101, Hsp70 activator -1 and AHR activator 4.
Screening COc1ccc(C2(C)NC(=O)N(CC(=O)Nc3c(C)n(C)n(-c4ccccc4)c3=O)C2=O)cc1 (stereo unspecified) returned PolyA inhibitor -19, HSF1 inhib 2 and AHR activator 0.
Screening COc1cc(NC(=O)c2cccnc2)c(OC)cc1NC(=O)c1ccc(Br)cc1 returned PolyA inhibitor 1, HSF1 inhib -4 and AHR activator 43.
For CCCCCCCCCCOC(=O)Cn1c(COc2ccccc2C)[n+](C)c2ccccc21 the results were PolyA inhibitor 4, HSF1 inhib 5 and AHR activator 2.
Screening CCN(CC)S(=O)(=O)c1ccc2c(c1)N(CC(=O)NCCN1CCOCC1)C(=O)CO2 returned PolyA inhibitor 22, HSF1 inhib 3 and AHR activator -2.
Screening NC(=S)N/N=C\c1c(OCc2ccccc2Cl)ccc2ccccc12 returned PolyA inhibitor -14, PERK inh 1, STAT3 activator 88, Hsp70 activator 0 and AHR activator 70*.
Screening COc1cc(C(=O)Nc2cc(C)ccn2)cc(OC)c1OC returned PolyA inhibitor 12, PERK inh 0, HSF1 inhib 5, STAT3 activator 105, Hsp70 activator 0 and AHR activator 56*.
For Cc1sc2c(c1C)C(=O)NC(c1cccc(O)c1)N2 (stereo unspecified) the results were PolyA inhibitor 3, PERK inh 0, HSF1 inhib 10, STAT3 activator 144*, Hsp70 activator 0 and AHR activator 55*.
Screening CCC1c2ccc(C)n2CCN1C(=O)Nc1ccccc1OC (stereo unspecified) returned PolyA inhibitor 15, PERK inh -1, HSF1 inhib 2, STAT3 activator 104, Hsp70 activator 0 and AHR activator 48*.
Screening COc1ccc(S(=O)(=O)NCC(c2cccnc2)N2CCN(C)CC2)cc1OC (stereo unspecified) returned PolyA inhibitor 28, HSF1 inhib -71* and AHR activator 1.
Cc1ccc(SCC(=O)Nc2ccc(-c3nc4ccccc4[nH]3)cc2)cc1 was read as PolyA inhibitor -6, PERK inh 2, HSF1 inhib 12, STAT3 activator 101, Hsp70 activator 0 and AHR activator 16.
Screening Cc1cc(-c2ccccc2)nc(N/N=C/c2ccccc2F)n1 returned PolyA inhibitor -14, HSF1 inhib 12 and AHR activator 68*.
Cc1ccc(C(=O)NCC(=O)OCc2c(F)cccc2Cl)s1 was read as AHR activator -3.
`CN(C)S(=O)(=O)c1cccc(NC(=S)N(CCC#N)Cc2cccnc2)c1` gave PolyA inhibitor -12, PERK inh 1, HSF1 inhib -5, STAT3 activator 97, Hsp70 activator 0 and AHR activator 0.
Screening COc1ccc(Nc2nc(OC)nc(OC)n2)cc1 returned PolyA inhibitor -4, HSF1 inhib 2 and AHR activator 7.
For COc1ccccc1C(=O)N/C(N)=N/c1nc2ccccc2o1 the results were PolyA inhibitor -8, PERK inh 1, HSF1 inhib 17, STAT3 activator 112, Hsp70 activator 0 and AHR activator 69*.
CC(=O)c1ccc(NC(=O)C2CCCN2S(=O)(=O)c2ccc(F)cc2)cc1 (stereo unspecified) was read as PolyA inhibitor -5, PERK inh 1, HSF1 inhib 3, STAT3 activator 93, Hsp70 activator 0 and AHR activator -1.
COc1cc(NC(=O)c2cccnc2)c(Cl)cc1NC(=O)c1ccccc1 was read as PolyA inhibitor -11, HSF1 inhib -8 and AHR activator 75*.
Screening Cc1onc(-c2ccccc2)c1C(=O)N/N=C/c1c(F)cccc1Cl returned PolyA inhibitor 19, HSF1 inhib 12 and AHR activator 0.
Screening CC(=O)C1CCCN(C(=O)c2ccc3nc(Cc4cccc(Cl)c4)oc3c2)C1 (stereo unspecified) returned PolyA inhibitor 11, HSF1 inhib -3 and AHR activator -1.
Screening Cc1ccc(Nc2nc(-c3cccnc3)cs2)cc1C returned PolyA inhibitor -2, HSF1 inhib 53 and AHR activator 54*.
Screening CCOC(=O)c1sc(N/N=C/c2cccc(C)c2)nc1C returned PolyA inhibitor -7, PERK inh 1, HSF1 inhib 17, STAT3 activator 93, Hsp70 activator 0 and AHR activator 98*.
O=C(NC1CC1)c1cccc(NC(=O)c2cnn(-c3ccccc3)n2)c1 was read as AHR activator 59*.
For COc1ccc(C(=O)/C=C/c2ccccc2)c(O)c1 the results were PolyA inhibitor 12, PERK inh 1, HSF1 inhib 18, STAT3 activator 106, Hsp70 activator 0 and AHR activator 9.
For CCCNC(=O)CN1CCC(c2nc3ccccc3[nH]2)CC1 the results were PolyA inhibitor 27, HSF1 inhib -4 and AHR activator 0.
For Cc1cccc(CN2CCc3c([nH]c4ccccc34)C2C(C)(C)C)n1 (stereo unspecified) the results were PolyA inhibitor 12, HSF1 inhib -2 and AHR activator 60*.
Screening COc1c2occc2c(OC)c2c(=O)cc(C(F)(F)C(F)(F)F)oc12 returned PolyA inhibitor 8, PERK inh 1, HSF1 inhib -1, STAT3 activator 102, Hsp70 activator 0 and AHR activator 41.
Screening COc1ccc(/C=C/C(=O)Nc2ccccc2C(=O)NCC(c2ccc(OC)cc2)N(C)C)cc1 (stereo unspecified) returned PolyA inhibitor 14, HSF1 inhib -59* and AHR activator 7.
`CC(NS(=O)(=O)c1ccc(Br)cc1)C(=O)NCc1ccco1` (stereo unspecified) gave PolyA inhibitor 13, PERK inh 0, HSF1 inhib 11, STAT3 activator 100, Hsp70 activator 0 and AHR activator 0.
For COc1ccc(-c2cn(-c3ccccc3)nc2CO)cc1 the results were PolyA inhibitor -12, HSF1 inhib -89* and AHR activator 8.

Source: PubChem BioAssay (several laboratories)
